According to ChEMBL document CHEMBL2321849, “Discovery and structure-activity relationships of small molecules that block the human immunoglobulin G-human neonatal Fc receptor (hIgG-hFcRn) protein-protein interaction” (Bioorg Med Chem Lett, 2013):

Test: Inhibition of human IgG-FcRn interaction by competition ELISA
Summary of the method: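 Competition ELISA: test compounds at various concentrations mixed with 3 nM human IgG, then incubated on plates coated with soluble human FcRn. Inhibition of hIgG binding to shFcRn measured; IC50 reported in µM.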

IC50 | SMILES
50 µM | COc1ccc(CNC(=O)C(C#N)c2nc3ccccc3nc2N2CCCCCC2)cc1 (stereo not given)
> 500 µM | CCCCNC(=O)C(C#N)c1nc2ccccc2nc1N1CCCCCC1 (stereo not given)
10 µM | COc1cccc(CNC(=O)C(C#N)c2nc3ccccc3nc2N2CCCCCC2)c1 (stereo not given)
80 µM | N#CC(C(=O)NCc1cccc(OC(F)(F)F)c1)c1nc2ccccc2nc1N1CCCCCC1 (stereo not given)
> 150 µM | COCCCNC(=O)C(C#N)c1nc2ccccc2nc1N1CCCCCC1 (stereo not given)
> 500 µM | COc1cccc(CNC(=O)C(C#N)c2nc3ccccc3nc2N2CCCN(C(C)=O)CC2)c1 (stereo not given)
100 µM | COc1cccc(CCNC(=O)C(C#N)c2nc3ccccc3nc2N2CCCCCC2)c1 (stereo not given)
400 µM | COc1cccc(CNC(=O)C(C#N)c2nc3ccc(C(=O)NCCCN(C)C)cc3nc2N2CCCCCC2)c1 (stereo not given)
> 500 µM | COc1cccc(CNC(=O)C(C#N)c2nc3ccccc3nc2N2CCCN(C(=O)OCc3ccccc3)CC2)c1 (stereo not given)
200 µM | Cc1cncc(Oc2cccc(CNC(=O)C(C#N)c3nc4ccccc4nc3N3CCCCCC3)c2)n1 (stereo not given)
> 500 µM | N#CC(C(=O)NCc1ccccc1)c1nc2ccccc2nc1N1CCCCCC1 (stereo not given)
> 1000 µM | N#CC(C(=O)NCc1cccs1)c1nc2ccccc2nc1N1CCCCCC1 (stereo not given)
6 µM | COc1cccc(CNC(=O)C(C#N)c2nc3ccccc3nc2N2CCCCCCC2)c1 (stereo not given)
> 500 µM | COc1cccc(CNC(=O)C(C#N)c2nc3ccccc3nc2N2CCCCC2)c1 (stereo not given)
> 500 µM | COc1cccc(CNC(=O)C(C#N)c2nc3ccccc3nc2N2CCCN(CCO)CC2)c1 (stereo not given)
500 µM | COc1cccc(CNC(=O)C(C#N)c2nc3ccc([N+](=O)[O-])cc3nc2N2CCCCCC2)c1 (stereo not given)
150 µM | COc1ccccc1CNC(=O)C(C#N)c1nc2ccccc2nc1N1CCCCCC1 (stereo not given)
> 1000 µM | N#CC(C(=O)NCc1cccnc1)c1nc2ccccc2nc1N1CCCCCC1 (stereo not given)
> 500 µM | COc1cccc(CNC(=O)C(C#N)c2nc3ccccc3nc2N2CCCN(C)CC2)c1 (stereo not given)
100 µM | COc1cccc(CNC(=O)C(C#N)c2nc3ccc(C#N)cc3nc2N2CCCCCC2)c1 (stereo not given)
> 500 µM | N#CC(C(=O)NCc1ccc(O)cc1)c1nc2ccccc2nc1N1CCCCCC1 (stereo not given)
> 500 µM | COc1cccc(CNC(=O)C(C#N)c2nc3ccccc3nc2NC2CCCCCC2)c1 (stereo not given)
120 µM | COCCNC(=O)C(C#N)c1nc2ccccc2nc1N1CCCCCC1 (stereo not given)
> 500 µM | COc1cccc(CNC(=O)C(C#N)c2nc3cc(OC)ccc3nc2N2CCCCCC2)c1 (stereo not given)
250 µM | COc1ccc(CNC(=O)C(C#N)c2nc3ccccc3nc2N2CCCCCC2)cc1OC (stereo not given)
40 µM | COc1ccc([C@H](C)NC(=O)C(C#N)c2nc3ccccc3nc2N2CCCCCC2)cc1 (stereo not given in full)
> 500 µM | COc1cccc(CNC(=O)C(C#N)c2nc3ccccc3nc2NC2CC3CCC2C3)c1 (stereo not given)
> 500 µM | COc1cccc(CNC(=O)C(C#N)c2nc3ccccc3nc2NCc2ccccc2)c1 (stereo not given)

IC50 | SMILES
> 500 µM | COc1cccc(CNC(=O)C(C#N)c2nc3ccccc3nc2N2CCN(C)CC2)c1 (stereo not given)
> 500 µM | COc1cccc(CNC(=O)C(C#N)c2nc3ccccc3nc2N2CCCC3CCCCC32)c1 (stereo not given)
> 500 µM | N#CC(C(=O)NCc1ccc(OCCN2CCOCC2)cc1)c1nc2ccccc2nc1N1CCCCCC1 (stereo not given)
> 250 µM | C=CCCNC(=O)C(C#N)c1nc2ccccc2nc1N1CCCCCC1 (stereo not given)
> 500 µM | COc1cccc(CNC(=O)C(C#N)c2nc3ccccc3nc2Sc2ccccc2)c1 (stereo not given)
> 500 µM | N#CC(C(=O)NCC1CCCCC1)c1nc2ccccc2nc1N1CCCCCC1 (stereo not given)
> 500 µM | COc1cccc(CNC(=O)C(C#N)c2nc3ccccc3nc2N2CCCOCC2)c1 (stereo not given)
400 µM | N#CC(C(=O)NCc1cccc(OCCN2CCOCC2)c1)c1nc2ccccc2nc1N1CCCCCC1 (stereo not given)
> 500 µM | COc1cccc(CNC(=O)C(C#N)c2nc3ccccc3nc2Nc2ccccc2)c1 (stereo not given)
> 500 µM | COc1cccc(CNC(=O)C(C#N)c2nc3ccc(C(=O)NCCc4cccnc4)cc3nc2N2CCCCCC2)c1 (stereo not given)
> 500 µM | COc1cccc(CNC(=O)C(C#N)c2nc3ccc(C(=O)NCc4cccnc4)cc3nc2N2CCCCCC2)c1 (stereo not given)
40 µM | N#Cc1ccc(CNC(=O)C(C#N)c2nc3ccccc3nc2N2CCCCCC2)cc1 (stereo not given)
120 µM | COc1ccc(CCNC(=O)C(C#N)c2nc3ccccc3nc2N2CCCCCC2)cc1 (stereo not given)
100 µM | N#CC(C(=O)NCc1cccc(Cl)c1)c1nc2ccccc2nc1N1CCCCCC1 (stereo not given)
40 µM | N#CC(C(=O)NCc1cccc(-c2nccs2)c1)c1nc2ccccc2nc1N1CCCCCC1 (stereo not given)
40 µM | COc1ccc([C@@H](C)NC(=O)C(C#N)c2nc3ccccc3nc2N2CCCCCC2)cc1 (stereo not given in full)
> 500 µM | COc1cccc(CNC(=O)C(C#N)c2nc3ccc(C(=O)Nc4ccccc4)cc3nc2N2CCCCCC2)c1 (stereo not given)
200 µM | CN(C)CCCOc1cccc(CNC(=O)C(C#N)c2nc3ccccc3nc2N2CCCCCC2)c1 (stereo not given)
> 500 µM | CN(C)c1ccc(CNC(=O)C(C#N)c2nc3ccccc3nc2N2CCCCCC2)cc1 (stereo not given)
> 1000 µM | N#CC(C(=O)NCc1ccccn1)c1nc2ccccc2nc1N1CCCCCC1 (stereo not given)
> 500 µM | COc1cccc(CNC(=O)C(C#N)c2nc3ccccc3nc2N2CCCNCC2)c1 (stereo not given)
> 1000 µM | N#CC(C(=O)NCc1ccco1)c1nc2ccccc2nc1N1CCCCCC1 (stereo not given)
150 µM | N#CC(C(=O)NCc1cccc(F)c1)c1nc2ccccc2nc1N1CCCCCC1 (stereo not given)
> 500 µM | N#CC(C(=O)NCCc1ccc(N)cc1)c1nc2ccccc2nc1N1CCCCCC1 (stereo not given)
30 µM | COc1cccc(CNC(=O)C(C#N)c2nc3cc(Cl)c(Cl)cc3nc2N2CCCCCC2)c1 (stereo not given)
> 500 µM | COc1cccc(CNC(=O)C(C#N)c2nc3ccccc3nc2N2CCOCC2)c1 (stereo not given)
2 µM | COc1ccc(C(CN2CCOCC2)NC(=O)C(C#N)c2nc3ccccc3nc2N2CCCCCC2)cc1 (stereo not given)
